Reference: ChEMBL document CHEMBL3872233, “Topical Treatment of Leishmania tropica Infection Using (-)-α-Bisabolol Ointment in a Hamster Model: Effectiveness and Safety Assessment” (J Nat Prod, 2016)

How the values were obtained:
[1] = test system: Leishmania tropica; test: (§1) Antileishmanial activity against Leishmania tropica MHOM/MA/1988/LEM1314 promastigotes infected in Syrian hamster assessed as reduction in lesion thickness at 2 mg/kg administered intralesionally once daily on footpad for 3 weeks starting at week 7 post infection measured 1 week post last dose relative to control; type: functional, organism-based; design: scale not given: the % may be the effect or the level left
In short: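 L. tropica stationary-phase promastigotes (3 × 10^7 in 50 μL PBS) injected into the left hind footpad. Treatment began at week 7 (+75% footpad thickness) and ran daily for 21 days, n = 10/group. Routes were 50 mg ointment on the lesion (cetyl alcohol/lanolin/petrolatum base), gavage in olive oil, or intralesional meglumine antimoniate 2 mg SbV/kg. Lesion thickness was measured weekly against base-only ointment; sacrifice was 1 week after the last dose.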

[2] = test system: Leishmania tropica; test: as §1, with “parasite load in foodpad skin” for “lesion thickness”, “dose by qPCR analysis” for “dose”; type: functional, organism-based; design: scale not given: the % may be the effect or the level left
In short: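 Hamsters were infected in the footpad and treated daily for 21 days from week 7 post-infection, n = 10/group, and sacrificed 1 week after the last dose. Footpad skin, liver and spleen DNA was assayed by L. tropica-specific TaqMan qPCR (chromosome 29 target), in triplicate with 50 ng DNA per 25 μL reaction. Load was interpolated from Ct on a calibration curve of promastigote DNA, relative to base-ointment controls.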

Substance: Meglumine antimoniate; Glucantime
- Activity [1]: 3.2%
- Activity [2]: 73%
